Experimental data gathered from unrelated publications.
Each line is one published result; the experiments were not run side by side.
Target: 5'-AMP-activated protein kinase catalytic subunit alpha-1 (PRKAA1, Homo sapiens, UniProt Q13131)
Method: competition with immobilised ligand

F[C@@H]1CCN(c2nccc(-c3cnn4ncccc34)n2)C1  remaining binding (binding; 1 µM): 85%
Cc1cnc(Nc2ccc(C(=O)N3CCC(N4CCCC4)CC3)cc2)nc1-c1cc2ccccc2s1  remaining binding (binding; 1 µM): 7.9%
COc1cnc(Nc2cccc(S(N)(=O)=O)c2)nc1N1CCN(c2ccccc2)CC1  remaining binding (binding; 1 µM): 100%
Cc1c(NC(=O)c2cc(C(N)=O)nc3cc(F)ccc23)c(C(F)(F)F)nn1Cc1ccc(C(C)(C)C)cc1  remaining binding (cell-free assay; 1 µM): 100%
CN(CCCC(F)(F)F)c1nccc(-c2cnn3ncccc23)n1  remaining binding (binding; 1 µM): 100%
Nc1ncc2c(n1)-c1c([nH]c3ccc(C#CC4CC4)cc13)CCCC2  remaining binding (binding; 1 µM): 97%
C[C@@H]1CCN(c2nccc(-c3cnn4ncccc34)n2)C1  remaining binding (binding; 1 µM): 99%
C[C@H](NC(=O)c1cnc2n1[C@](C)(Cc1ccc(C#N)cc1)C(=O)N2c1cc(Cl)c(F)c(Cl)c1)C(=O)NC1(c2ccccn2)CC1  remaining binding (cell-free assay; 1 µM): 100%
CN(C)c1nccc(-c2cnc3ncccn23)n1  remaining binding (binding; 1 µM): 100%
O=C(Nc1cnc(Oc2ccc(F)cc2)nc1)N1CCc2ncccc2[C@@H]1c1ccc(F)cc1  remaining binding (cell-free assay; 1 µM): 88%
O=C(c1ccc(Nc2nccc(-c3cc4ccccc4s3)n2)cc1)N1CCC(N2CCCC2)CC1  remaining binding (binding; 1 µM): 36%
COc1ncc2cc3ccccc3nc2c1C#N  remaining binding (cell-free assay; 5 µM): 100%
CC(=O)N1CCC(c2ccc(C(=O)NC3=NCCN3)cc2C(F)(F)F)CC1  remaining binding (cell-free assay; 1 µM): 100%
CCN1CCN(Cc2ccc(C(=O)Nc3ccc(C)c(Oc4ccc5c(c4)CC(=O)N5)c3)cc2C(F)(F)F)CC1  remaining binding (binding; 1 µM): 100%
CNCc1ccccc1-c1csc([C@@H](C)Nc2nc(C)nc3cc(OC)c(OC)cc23)c1  remaining binding (cell-free assay; 1 µM): 100%
CN(C)c1nccc(-c2cnn3ncccc23)n1  remaining binding (binding; 1 µM): 100%
FC(F)(F)Oc1cccc(-c2cnc3ccc(-c4ccncc4)nn23)c1  remaining binding (cell-free assay; 5 µM): 96%
O=C(NC[C@@H]1[C@H]2CN(C(=O)OCc3cc(C(F)(F)F)cc(C(F)(F)F)c3)C[C@@H]12)c1ccc2[nH]nnc2c1  remaining binding (cell-free assay; 1 µM): 100%
O=C(Nc1c[nH]nc1C(=O)NC1CCNCC1)c1cc(F)cc(F)c1  remaining binding (binding; 1 µM): 100%
N[C@@H]1CCN(c2nccc(-c3cnn4ncccc34)n2)C1  remaining binding (binding; 1 µM): 95%
O=C(c1ccc(Nc2ncc(Cl)c(-c3ccc(Cl)s3)n2)cc1)N1CCC(N2CCCC2)CC1  remaining binding (binding; 1 µM): 8.1%
